According to ChEMBL document CHEMBL1123481, “Structure-activity relationships of (arylalkyl)imidazole anticonvulsants: comparison of the (fluorenylalkyl)imidazoles with nafimidone and denzimol” (J Med Chem, 1986):

Key:
[1] = system: Mus musculus; experiment: Effective dose in mice by pentylenetetrazole assay (administered subcutaneously); format: functional; settings: sc
Outline: (§1)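 Test compound was given orally to mice. At its previously determined time of peak effect, pentylenetetrazole (110 mg/kg in water, 10 mL/kg) was injected sc into the neck skin fold. Mice were watched for 15 min for presence or absence of a clonic seizure. Where protection was bell-shaped, the value is the dose giving maximum protection.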

[2] = organism: Mus musculus; experiment: Compound was tested for time to peak anticonvulsant effect (TPE); format: functional
Outline: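 Time to peak effect after oral dosing in 5% acacia/water was estimated by testing mice at 0.5, 1, 2, 3 and 4 h posttreatment in the MES and horizontal screen tests.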

[3] = system: Mus musculus; experiment: Effective dose in mice by horizontal screen assay (administered orally); format: functional; settings: po
Outline: (§2)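 Fasted, pre-trained male CF1 mice (20–25 g) were dosed orally across a range of doses, given as a suspension in 5% acacia/water. Each mouse was placed on a 13 cm square wire screen, and the screen was rotated 180°. The score was return to the top within 1 min. Time of peak effect was scanned at 0.5–4 h. Each compound was then retested at that time with at least 4 doses and 12 mice per dose.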

[4] = system: Mus musculus; experiment: Effective dose in mice by horizontal screen assay (administered orally); No effect at highest dose of 400 mg/kg; format: functional, organism-based; parameters: dose 400 mg/kg; outline: as §2
[5] = organism: Mus musculus; experiment: Potentiation of hexobarbital-induced sleeping time in mice; format: functional
Outline: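 Groups of 10 fasted mice received compound orally at 10 mg/kg in 5% acacia/water (10 mL/kg). At the compound's time of peak effect they were given hexobarbital 100 mg/kg ip, solubilized with stoichiometric NaOH. Sleeping time, measured as loss of righting reflex, was recorded to the nearest minute. Values are mean ± SEM.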

[6] = system: Mus musculus; experiment: Effective dose in mice by maximal electroshock assay, administered orally; format: functional; settings: po
Outline: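 Mice were dosed orally across a range of doses, given in 5% acacia/water. Time of peak effect was found by shocking at 0.5, 1, 2, 3 and 4 h. Corneal electroshock was 40 mA, 0.1 s, ac. Each compound was retested at peak time with at least four doses and 12 mice per dose. The ED50 for prevention of tonic-extensor convulsion was calculated by Litchfield–Wilcoxon; 95% confidence limits are given.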

[7] = system: Mus musculus; experiment: Compound was tested for effective dose in mice by pentylenetetrazole assay (administered subcutaneously); No effect at highest dose of 800 mg/kg; format: functional, organism-based; parameters: dose 800 mg/kg; outline: as §1
[8] = system: Mus musculus; experiment: Compound was tested for effective dose in mice by horizontal screen assay (administered orally); No effect at highest dose of 200 mg/kg; format: functional, organism-based; parameters: dose 200 mg/kg; outline: as §2
[9] = system: Mus musculus; experiment: Compound was tested for effective dose in mice by pentylenetetrazole assay (administered subcutaneously); Ca 400; format: functional; settings: sc; outline: as §1
[10] = system: Mus musculus; experiment: Compound was tested for effective dose in mice by pentylenetetrazole assay (administered subcutaneously); No effect at highest dose of 100 mg/kg; format: functional, organism-based; parameters: dose 100 mg/kg; outline: as §1
[11] = system: Mus musculus; experiment: Compound was tested for effective dose in mice by horizontal screen assay (administered orally); Ca 550; format: functional; settings: po; outline: as §2
[12] = system: Mus musculus; experiment: Effective dose in mice by pentylenetetrazole assay (administered subcutaneously); No effect at highest dose of 400 mg/kg; format: functional, organism-based; parameters: dose 400 mg/kg; outline: as §1
[13] = target: T1, GABA-A receptor; anion channel (Rattus norvegicus) (UniProt O09028+P15431+P18506+P18508+P19969+P20236+P23574+P23576+P28471+P28473+P30191+P62813+P63079+P63138+Q91ZM7+Q9ES14); experiment: In vitro displacement of [3H]flunitrazepam binding to cortical membranes at 5e-5M concentration
Outline: (§3)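 Rat cortical membranes (180 μg protein) were incubated with 2 nM [3H]flunitrazepam in 50 mM Tris-HCl pH 7.4 for 40 min at 4 °C, with test compound at 5×10^-5 M, in triplicate. Samples were filtered and washed three times with ice-cold buffer. Nonspecific binding was defined with 3 μM diazepam. Results are given as % of control, mean ± SEM.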

[14] = target: T1, GABA-A receptor; anion channel (Rattus norvegicus); experiment: In vivo displacement of [3H]flunitrazepam binding to rat cortical membranes after 20 mg/kg ip dose; format: organism-based; parameters: dose 20 mg/kg; settings: Membrane, at 20 mg/kg
Outline: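 Male Sprague-Dawley rats (100 g; five per group) received saline or compound at 20 mg/kg ip. After 30 min, [3H]flunitrazepam (100 μCi/kg) was given iv via the tail vein. Rats were killed 20 min later. Cortex was homogenized in 50 mM Tris-HCl pH 7.4, and the particulate fraction was filtered and rinsed. Results are given as % of saline control, mean ± SEM.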

[15] = target: T1, GABA-A receptor; anion channel (Rattus norvegicus); experiment: In vitro displacement of [3H]flunitrazepam binding from rat cortical membranes at 50 uM; format: cell membranes; settings: Membrane; outline: as §3
[16] = system: Mus musculus; experiment: Compound was tested for effective dose in mice by pentylenetetrazole assay (administered subcutaneously);No effect at highest dose of 200 mg/kg; format: functional, organism-based; parameters: dose 200 mg/kg; outline: as §1
[17] = system: Mus musculus; experiment: Compound was tested for effective dose in mice by horizontal screen assay (administered orally; No effect at highest dose of 200 mg/kg

Compound	ED50 [1]	TPE [2]	ED50 [3]	ED50 [4]	ED50 [6]	also measured
c1ccc2c(c1)Cc1cc(C3(Cn4ccnc4)SCCS3)ccc1-2	> 400 mg/kg	2 h	> 400 mg/kg	–	–	–
COc1ccc2c(c1)Cc1cc(C(=O)Cn3ccnc3)ccc1-2	–	2 h	–	No effect	360 mg/kg	ST [5]: 56.9 min; ED50 [7]: No effect
OC(Cn1ccnc1)c1ccc2c(c1)Cc1ccccc1-2 (configuration not stated)	–	1 h	–	–	–	ED50 [8]: No effect; ST [5]: 118.3 min; ED50 [9]: 400 mg/kg
c1ccc2c(c1)Cc1cc(C3(Cn4ccnc4)OCCO3)ccc1-2	–	4 h	> 100 mg/kg	–	–	ED50 [10]: No effect; ST [5]: 88.7 min
CCc1nccn1CC(=O)c1ccc2c(c1)Cc1ccccc1-2	> 400 mg/kg	2 h	> 400 mg/kg	–	190 mg/kg	–
O=C(Cn1ccnc1)c1cccc2c1-c1ccccc1C2	400 mg/kg	1 h	> 400 mg/kg	–	–	–
CCc1ccc2c(c1)Cc1cc(C(=O)Cn3ccnc3)ccc1-2.Cl	> 400 mg/kg	1 h	–	No effect	240 mg/kg	–
O=C(Cn1ccnc1)c1ccc2c(c1)CCc1ccccc1-2	–	2 h	–	–	60 mg/kg	ED50 [11]: 550 mg/kg; ED50 [12]: No effect
O=C(Cn1ccnc1)c1ccc2c(ccc3ccccc32)c1	> 400 mg/kg	1 h	> 400 mg/kg	–	150 mg/kg	Control [13]: 128%; Control [14]: 128%; Binding [15]: 28%
CC1(C)c2ccccc2-c2ccc(C(=O)Cn3ccnc3)cc21	> 400 mg/kg	1 h	> 400 mg/kg	–	–	–
O=C(Cn1ccnc1)c1ccc2c(c1)Cc1cc(Br)ccc1-2	–	2 h	–	No effect	–	ED50 [12]: No effect
Cc1nccn1CC(=O)c1ccc2c(c1)Cc1ccccc1-2	–	1 h	> 400 mg/kg	–	–	–
c1ccc2c(c1)Cc1cc(C3(CCn4ccnc4)OCCO3)ccc1-2	> 400 mg/kg	1 h	–	No effect	–	–
c1ccc2cc(CCn3ccnc3)ccc2c1	> 200 mg/kg	1 h	> 200 mg/kg	–	51 mg/kg	–
CC1c2ccccc2-c2ccc(C(=O)Cn3ccnc3)cc21 (configuration not stated)	–	2 h	–	–	–	ED50 [16]: No effect; ST [5]: 69.7 min; ED50 [17]: No effect
CC(C)c1ccc2c(c1)Cc1cc(C(=O)Cn3ccnc3)ccc1-2	–	2 h	–	No effect	190 mg/kg	ED50 [12]: No effect
OC(CCn1ccnc1)c1ccc2c(c1)Cc1ccccc1-2 (configuration not stated)	–	1 h	> 400 mg/kg	–	–	ST [5]: 75 min; ED50 [12]: No effect
O=C(Cn1ccnc1)c1cc2ccccc2s1	> 400 mg/kg	1 h	> 400 mg/kg	–	86 mg/kg	–
Cc1ccc2c(c1)Cc1cc(C(=O)Cn3ccnc3)ccc1-2	–	2 h	–	No effect	–	ED50 [12]: No effect
